TRPC6 inh = mouse TRPC6 channel inhibitors, primary screen, cell-based, HEK293, membrane potential dye; 1.1% of 310,000 active; Short transient receptor potential channel 6 (Mus musculus), Q61143; ACh-evoked depolarization; active compounds read low; B-score at 10 µM; AID 2553, 2010;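 active means B-score under library mean minus 3 SD, initial fluorescence not abnormally high, positive integrated signal ratio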;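 further: B-score derived from integrated fluorescence ratio over the kinetic read; more negative B-score means stronger inhibition of depolarization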
TRPC4 inh = inhibitors of mouse TRPC4 channel, primary screen, Fluo4 calcium, HEK293 TRPC4beta/mu-opioid cells | DAMGO-evoked Fluo4 calcium flux; active compounds read low | Short transient receptor potential channel 4 (Mus musculus), Q9QUQ5 | B-score at 10 µM | 0.39% of 300,000 active;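 active means B-score over 3 SD under the library average, no early fluorescence shift, positive overall ratio signal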
Target sequence (Q9QUQ5 whole entry, looked up): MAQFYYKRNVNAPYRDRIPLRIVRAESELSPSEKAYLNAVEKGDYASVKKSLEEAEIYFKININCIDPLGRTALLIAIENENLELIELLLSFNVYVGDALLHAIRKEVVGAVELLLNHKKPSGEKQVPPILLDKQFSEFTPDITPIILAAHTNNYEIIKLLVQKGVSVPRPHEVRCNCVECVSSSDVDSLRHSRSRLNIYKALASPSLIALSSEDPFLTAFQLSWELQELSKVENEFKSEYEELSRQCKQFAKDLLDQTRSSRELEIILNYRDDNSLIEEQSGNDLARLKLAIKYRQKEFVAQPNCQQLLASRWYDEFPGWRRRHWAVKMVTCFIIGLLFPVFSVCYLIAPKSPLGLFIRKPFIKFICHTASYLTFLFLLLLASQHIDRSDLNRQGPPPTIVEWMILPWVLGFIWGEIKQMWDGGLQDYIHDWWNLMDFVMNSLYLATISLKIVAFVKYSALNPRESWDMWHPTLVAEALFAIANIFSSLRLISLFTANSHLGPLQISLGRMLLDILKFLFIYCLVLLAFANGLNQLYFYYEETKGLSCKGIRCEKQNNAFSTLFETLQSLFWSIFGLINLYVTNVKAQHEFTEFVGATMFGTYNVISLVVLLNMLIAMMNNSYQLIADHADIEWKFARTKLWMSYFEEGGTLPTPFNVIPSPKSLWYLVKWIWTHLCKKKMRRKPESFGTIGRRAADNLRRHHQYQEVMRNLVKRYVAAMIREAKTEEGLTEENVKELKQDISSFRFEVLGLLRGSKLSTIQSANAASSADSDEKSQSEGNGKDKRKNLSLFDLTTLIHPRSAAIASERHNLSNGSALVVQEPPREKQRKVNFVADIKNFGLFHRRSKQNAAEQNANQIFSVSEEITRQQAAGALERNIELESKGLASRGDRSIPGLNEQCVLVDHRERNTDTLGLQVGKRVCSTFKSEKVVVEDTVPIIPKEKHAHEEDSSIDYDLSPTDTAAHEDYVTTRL
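test system = HEK293 cells with stable TRPC4beta plus mu-opioid receptor expression | detection = Fluo4 Ca2+ flux fluorescence | read-out = integrated fluorescence ratio relative to baseline, converted to per-well B score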
TRPC6 act = mouse TRPC6 channel activators, primary screen, cell-based, HEK293, membrane potential dye; Short transient receptor potential channel 6 (Mus musculus), Q61143; HEK293-TRPC6 membrane potential dye fluorescence; active compounds read high; 0.13% of 310,000 active; B-score at 10 µM;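 active means B-score of the integrated fluorescence ratio above library mean plus 3 SD, and starting fluorescence ratio within library mean plus 5 SD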;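 further: higher score means more depolarization so channel activation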
TRPC4 act = activators of mouse TRPC4 channel, primary screen, Fluo4 calcium, HEK293 TRPC4beta/mu-opioid cells; AID 2237, 2010; Fluo4 calcium fluorescence; active compounds read high; Short transient receptor potential channel 4 (Mus musculus), Q9QUQ5; 0.49% of 310,000 active; B-score at 10 µM;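 active means B-score above 5 SD of library B-scores, and initial fluorescence ratio not above library mean plus 5 SD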;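 further: positive B-score marks a calcium rise read as TRPC4 activation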
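Assay system: HEK293 cells stably co-expressing mouse TRPC4beta and mu-opioid receptor / Timing: Fluo4 dye loading 45 min at room temperature, 110 s recording / Signal: Fluo4 calcium-sensitive dye fluorescence, kinetic, 1 Hz baseline / Read-out: integrated baseline-normalised fluorescence ratio, converted to per-well B score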
TRPC4 potent = positive allosteric modulators of TRPC4, primary screen, cell-based, mouse TRPC4beta, HEK293 mu-opioid, Fluo-4 calcium | Short transient receptor potential channel 4 (Mus musculus), Q9QUQ5 | DAMGO EC20, Fluo-4 Ca2+ flux; active compounds read high | B-score at 10 µM | 0.42% of 310,000 active | AID 2227, 2009;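 active means B-score of calcium response area above 5 SD of library B-scores, with initial fluorescence ratio within 5 SD of library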;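 further: B-score of integrated fluorescence ratio over time as area under calcium response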
TRPC4 spec 2 = second check of whether TRPC6 inhibitors also affect mouse TRPC4. shares compounds with TRPC6 inh. HEK293 TRPC4/MOR, membrane potential dye fluorescence; channel activated by saturating DAMGO dose. inhibition, % at 10 µM. 42% of 920 active. AID 2776;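 active means compounds whose fluorescence signal differed from control wells by over 3 SD, either direction, in both duplicate plates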
TRPC4 spec = mouse TRPC4 modulation by TRPC6 hits, confirmation, selectivity assay for TRPC6 inhibitor project, cell-based, HEK293 TRPC4/mu-opioid, membrane potential dye. activity change, negative = inhibition, % at 10 µM. membrane potential fluorescence. AID 2777, 2010. 61% of 920 active. shares compounds with TRPC6 inh;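 active means rise or fall in signal beyond 3 SD of buffer-only wells in both replicate plates, either sign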;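 further: integrated kinetic ratio of fluorescence range over baseline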
HEK293 MPD ctr 2-1 = nonspecific membrane potential effects, parental HEK293, confirmation, counter-screen for TRPC6 inhibitor project, cell-based, second counter screen. shares compounds with TRPC6 inh. parental HEK293 membrane potential dye fluorescence; maximal acetylcholine challenge after compound addition. signal change vs control, % at 10 µM. 31% of 920 active. AID 2779, 2010;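 active means membrane potential signal moving either way by over 3 SD of the maximum-effect control, in both duplicate plates, meaning non-specific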
HEK293 MPD ctr-1 = membrane potential modulation in parental HEK293, confirmation, counter-screen for TRPC6 inhibitor project, cell-based; shares compounds with TRPC6 inh; parental HEK293 membrane potential dye fluorescence; membrane potential signal change, % at 10 µM; 60% of 920 active;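 active means membrane potential signal shifting up or down by more than 3 SD of buffer-only wells, on both duplicate plates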
HEK293 MPD ctr-2 = parental HEK293 membrane potential modulation, confirmation, counter-screen for TRPC6 modulator project, cell-based | shares compounds with TRPC6 inh | membrane potential dye fluorescence | membrane potential signal change, % at 10 µM | 51% of 2,400 active;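 active means membrane potential signal moves up or down beyond 5 SD from buffer-only wells, on both duplicate plates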
HEK293 MPD ctr 2-2 = parental HEK293 nonspecific activity of TRPC6 modulators, second screen. shares compounds with TRPC6 inh. membrane potential dye fluorescence; after compound, maximal acetylcholine stimulation. inhibition, % at 10 µM. 14% of 2,400 active;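 active means membrane potential signal drops by more than 5 SD from the mean control signal, in both duplicate plates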;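 further: plate controls were acetylcholine ECmax control wells for no effect and buffer only wells for full effect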
TRPC4 ctr mod = TRPC4 modulation by TRPC6 hit compounds, confirmation, selectivity assay for TRPC6 modulator project, cell-based, HEK293 TRPC4/mu-opioid, membrane potential dye, mouse; shares compounds with TRPC6 inh; membrane potential fluorescence; percent change from control (negative = decrease, positive = increase), % at 10 µM; 69% of 2,400 active; AID 488927, 2010;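 active means membrane potential signal moved up or down beyond 5 SD of buffer control wells, in both duplicate plates, actives on both sides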;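 further: plate controls were assay buffer wells for no effect and DAMGO maximal-effect wells for full effect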
TRPC4/MOR inh 2 = mouse TRPC4 off-target activity of TRPC6 modulators, second screen. HEK293 TRPC4/mu-opioid, membrane potential dye fluorescence; stimulated with maximal-effect DAMGO. 55% of 2,400 active. AID 488928. shares compounds with TRPC6 inh. inhibition, % at 10 µM;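 active means drop in membrane potential signal beyond 5 SD of the control wells in both duplicate plates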;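 further: TRPC4 counter screen for TRPC6 hits run under conditions tuned for TRPC6 not TRPC4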
TRPC6 block conf = mouse TRPC6 channel inhibitors, confirmation, HEK293 cells, membrane potential dye, duplicate; ACh-evoked depolarization; inhibition, % at 10 µM; shares compounds with TRPC6 inh; 43% of 3,300 active;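 active means fluorescence ratio falls more than 5 SD below the full-stimulation control mean, in both duplicate runs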;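 further: integrated fluorescence ratio of peak minus minimum over baseline after agonist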
TRPC6 act confirm = mouse TRPC6 channel activators, confirmation, HEK293 cells, membrane potential dye, duplicate | shares compounds with TRPC6 inh | HEK293-TRPC6 membrane potential dye fluorescence, FDSS | activation, % at 10 µM | 11% of 2,800 active;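 active means ratio signal rise beyond 5 SD above unstimulated control wells' mean, seen in both duplicate runs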;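 further: plate controls were buffer EC0 wells for no effect and acetylcholine ECmax response for full effect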
An asterisk follows results filed as active; i = inactive; . = not tested or not shown. Only some compounds are listed: those with a hit (about 2.3% of all), similar ones and a draw of the others.

SMILES	TRPC6 inh	TRPC4 inh	TRPC6 act	TRPC4 act	TRPC4 potent	HEK293 MPD ctr-2	HEK293 MPD ctr 2-2	TRPC4 ctr mod	TRPC4/MOR inh 2	TRPC6 block conf	TRPC6 act confirm	others
O=C(CCc1cccc(Cl)c1)NC1CCCN(Cc2ccccc2F)C1 (centres undefined)	i	i	i	i	i	.	.	.	.	.	.
O=C(c1cn(-c2ccccc2)nc1-c1ccc(Br)cc1)N1CCOCC1	i	i	i	i	i	.	.	.	.	.	.
O=C(c1cccn2c(=O)c3cc(Cl)ccc3nc12)N1CCN(Cc2ccc3c(c2)OCO3)CC1	-7.45*	i	i	i	i	.	.	.	.	i	i	TRPC4 spec 2=i;TRPC4 spec=i;HEK293 MPD ctr 2-1=i;HEK293 MPD ctr-1=i
CCOc1ccc(NC(=S)c2ccc3ccccc3n2)cc1	i	i	i	i	i	.	.	.	.	.	.
Cc1cc(OCCN2CCC(Cc3ccccc3)CC2)ccc1[N+](=O)[O-]	-8.22*	i	i	i	i	.	.	.	.	i	i	TRPC4 spec 2=54.0%*;TRPC4 spec=i;HEK293 MPD ctr 2-1=i;HEK293 MPD ctr-1=i
CCOC(=O)c1cnc2ccc(Br)cc2c1NCCCN1CCOCC1	i	i	i	i	i	.	.	.	.	.	.
c1ccc(-c2cc(NCCN3CCCCC3)c3ccccc3n2)cc1	-8.68*	i	i	i	i	-181.5%*	65.5%*	-36.0%*	71.5%*	64.0%*	i
CCOc1ccc(S(=O)(=O)Nc2cc(Cl)ccc2O)cc1	-5.31*	i	i	i	i	i	i	-15.5%*	i	i	i
O=C(NCc1ccc(OC(F)(F)F)cc1)C1CC(c2ccccc2C(F)(F)F)=NO1 (centres undefined)	i	.	i	i	i	.	.	.	.	.	.
OCCN(CC#CC(O)(c1ccccc1)C1CCCCC1)CCO (centres undefined)	i	i	i	i	i	.	.	.	.	.	.
COc1cc(C)c(S(=O)(=O)N2CCN(C)CC2)cc1C	i	i	i	i	i	.	.	.	.	.	.
CCN(CC)CCNC1=NCCn2c1cc1cc(OC)ccc12	-6.7*	i	i	i	i	-145.5%*	i	-27.5%*	43.5%*	i	i
CCCCOc1ccc(CSC(=N)N)cc1Cl	-6.73*	i	i	i	i	.	.	.	.	i	i	TRPC4 spec 2=70.5%*;TRPC4 spec=i;HEK293 MPD ctr 2-1=265.5%*;HEK293 MPD ctr-1=2.0%*
Cc1ccc(Nc2nc(N/N=C/c3c[nH]c4ccccc34)nc(N3CCOCC3)n2)cc1	i	i	i	i	i	.	.	.	.	.	.
CC1=CC(C)(C)N(C(=O)CCl)c2cc(C)ccc21	i	i	i	i	i	.	.	.	.	.	.
Cn1c(CNc2ccc(Cl)cc2)nc2ccccc21	i	i	i	i	i	.	.	.	.	.	.
O=C1CC(c2ccc(Cl)c(Cl)c2)CC(O)=C1C=NCCN1CCNCC1 (centres undefined)	-5.92*	i	i	i	i	i	i	9.5%*	i	i	.
C=CCNCc1ccc(C(=O)NCCCCCCC)cc1[N+](=O)[O-]	-7.03*	.	i	i	i	.	.	.	.	i	i	TRPC4 spec 2=75.0%*;TRPC4 spec=-10.7%*;HEK293 MPD ctr 2-1=i;HEK293 MPD ctr-1=-160.0%*
N#C/C(=C/c1ccc(N2CCCCC2)o1)C(=O)Nc1ccc2ccccc2c1	i	i	79.7*	i	i	844.0%*	i	233.0%*	i	i	274.0%*
Clc1ccc(OCCCN2CCCCC2)c(Br)c1	i	i	i	i	i	.	.	.	.	.	.
CCOc1ccc(CN(C)C(=O)c2ccc3ccccc3n2)cc1	-5.84*	i	i	i	i	i	i	i	i	i	i
CCOC(=O)c1cnc2c(C)cccc2c1NCCCN1CCOCC1	-6.75*	i	i	i	i	.	.	.	.	i	i	TRPC4 spec 2=58.5%*;TRPC4 spec=i;HEK293 MPD ctr 2-1=-31.0%*;HEK293 MPD ctr-1=i
CN1CCN(c2ccc(NC(=O)c3cc4ccccc4o3)cc2)CC1	-5.17*	i	i	i	i	i	i	i	48.5%*	41.0%*	i
Cc1cccn2c(=O)c3cc(C(=O)NCCN4CCOCC4)c(=N)n(CCCN4CCOCC4)c3nc12	-5.05*	i	i	i	i	189.0%*	164.0%*	32.0%*	46.5%*	61.0%*	.
c1ccc(Nc2nc(NCC3CCCO3)c3ccccc3n2)cc1 (centres undefined)	-8.84*	-6*	i	i	i	.	.	.	.	53.3%*	i	TRPC4 spec 2=31.0%*;TRPC4 spec=-15.2%*;HEK293 MPD ctr 2-1=i;HEK293 MPD ctr-1=-135.0%*
